Assay results as given in ChEMBL document CHEMBL4411301, “Design, Biological Evaluation, and Molecular Modeling of Tetrahydroisoquinoline Derivatives: Discovery of A Potent P-Glycoprotein Ligand Overcoming Multidrug Resistance in Cancer Stem Cells” (J Med Chem, 2019).
Active and inactive are the calls of the source. No cut-off for these calls is given here.

Columns and labels:
[1] = target: T1, ATP-dependent translocase ABCB1 (Homo sapiens, UniProt P08183); test: Inhibition of MDR1 in human primary mesothelioma stem cells assessed as increase in intracellular doxorubicin accumulation at 10 to 10000 nM after 3 hrs by spectrofluorimetric analysis; format: cell-based
How it was run: (§1)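 Differentiated or stem cells from primary glioblastoma or mesothelioma of 3 patients (stem cells used within passage 6). Incubated 3 h with 5 µM doxorubicin, alone or with compound (DMSO 1% v/v). Washed, lysed in ethanol/0.3 N HCl, doxorubicin fluorescence read at ex 475/em 553 nm and expressed as nmol/mg cell protein via calibration curve. Duplicates, n=3, mean ± SEM.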

[2] = target: T1, ATP-dependent translocase ABCB1; test: Inhibition of MDR1 in human primary mesothelioma stem cells assessed as increase in doxorubicin-induced reduction in cell viability at 1 uM after 72 hrs by ATPlite luminescence assay
How it was run: (§2)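 Primary glioblastoma or mesothelioma differentiated and stem cells incubated 72 h with medium, 5 µM doxorubicin, 10 nM compound or 1 µM elacridar, alone or combined (DMSO 1% v/v). Viability by ATPlite luminescence as % of untreated RLU. Quadruplicates, n=3, mean ± SEM, one-way ANOVA.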

[3] = target: T1, ATP-dependent translocase ABCB1; test: Inhibition of MDR1 in human primary mesothelioma stem cells assessed as increase in doxorubicin-induced reduction in cell viability at 1 uM after 24 hrs by LDH release assay
[4] = target: T1, ATP-dependent translocase ABCB1; test: Inhibition of MDR1 in human primary glioblastoma stem cells assessed as increase in doxorubicin-induced reduction in cell viability at 1 uM after 72 hrs by ATPlite luminescence assay; how it was run: as §2
[5] = target: T1, ATP-dependent translocase ABCB1; test: Inhibition of MDR1 in human primary glioblastoma stem cells assessed as increase in intracellular doxorubicin accumulation at 10 to 10000 nM after 3 hrs by spectrofluorimetric analysis; format: cell-based; how it was run: as §1
Homo sapiens [6] = species: Homo sapiens; test: Potentiation of doxorubicin-induced cytotoxicity in human differentiated primary mesothelioma stem cells assessed as increase in doxorubicin-induced reduction in cell viability at 1 uM after 72 hrs by ATPlite luminescence assay; format: functional, cell-based; how it was run: as §2
Homo sapiens [7] = species: Homo sapiens; test: Induction of intracellular doxorubicin accumulation in human differentiated primary mesothelioma stem cells at 10 to 10000 nM after 3 hrs by spectrofluorimetric analysis; format: functional, cell-based; how it was run: as §1
Homo sapiens [8] = species: Homo sapiens; test: Potentiation of doxorubicin-induced cytotoxicity in human differentiated primary mesothelioma stem cells assessed as increase in doxorubicin-induced reduction in cell viability at 1 uM after 24 hrs by LDH release assay; format: functional, cell-based
[9] = target: T1, ATP-dependent translocase ABCB1; test: Inhibition of MDR1 in human primary glioblastoma stem cells assessed as increase in doxorubicin-induced reduction in cell viability at 1 uM after 24 hrs by LDH release assay
Homo sapiens [10] = species: Homo sapiens; test: Potentiation of doxorubicin-induced cytotoxicity in human differentiated primary glioblastoma cells assessed as increase in doxorubicin-induced reduction in cell viability at 1 uM after 24 hrs by LDH release assay; format: functional, cell-based
Homo sapiens [11] = species: Homo sapiens; test: Potentiation of doxorubicin-induced cytotoxicity in human differentiated primary glioblastoma cells assessed as increase in doxorubicin-induced reduction in cell viability at 1 uM after 72 hrs by ATPlite luminescence assay; format: functional, cell-based; how it was run: as §2
Homo sapiens [12] = species: Homo sapiens; test: Induction of intracellular doxorubicin accumulation in human differentiated primary glioblastoma cells at 10 to 10000 nM after 3 hrs by spectrofluorimetric analysis; format: functional, cell-based; how it was run: as §1
[13] = target: T1, ATP-dependent translocase ABCB1; test: Inhibition of MDR1 in human GSC assessed as increase in doxorubicin-induced cell toxicity at 10 nM after 24 hrs by LDH release assay; settings: 0.01 µM
[14] = target: MDR1 (ABCB1, P-glycoprotein) (Homo sapiens, UniProt P08183); test: Activity at MDR1 in human Caco2 cells assessed as efflux ratio of apparent permeability from basolateral to apical side over apical to basolateral side; format: cell-based; settings: Caco-2
How it was run: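 Caco-2 cells grown 21 days on filter inserts, then washed with HBSS and equilibrated 30 min at 37 °C. Compound at 100 µM added to the donor side and incubated 120 min at 37 °C. Papp in nm/s calculated as (VA/Area) × ([drug]acceptor/[drug]initial)/time, membrane area 0.11 cm2. BA/AB ratio from two independent experiments.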

Homo sapiens [15] = species: Homo sapiens; test: Induction of doxorubicin accumulation in P-gp knocked out human primary mesothelioma stem cells co-expressing CRISPR-Cas at 10 nM after 3 hrs by spectrofluorimetric analysis; format: functional
How it was run: (§3)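 Patient-derived glioblastoma (line 4, patient #2) or mesothelioma (line 5, patient #1) stem cells, untreated, scrambled CRISPR-Cas or P-gp CRISPR-Cas knockout. Incubated 3 h with 5 µM doxorubicin. Cells lysed in ethanol/0.3 N HCl and doxorubicin read fluorimetrically at ex 475/em 553 nm, converted to nmol/mg protein by calibration. Duplicates, n=3, mean ± SEM, one-way ANOVA.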

[16] = target: T1, ATP-dependent translocase ABCB1; test: Inhibition of MDR1 in human primary glioblastoma stem cells assessed as increase in doxorubicin-induced reduction in cell viability at 10 nM after 72 hrs by ATPlite luminescence assay; settings: 0.01 µM; how it was run: as §2
[17] = target: T1, ATP-dependent translocase ABCB1; test: Inhibition of MDR1 in human primary glioblastoma stem cells assessed as increase in doxorubicin-induced reduction in cell viability at 10 nM after 24 hrs by LDH release assay; settings: 0.01 µM
Homo sapiens [18] = species: Homo sapiens; test: Potentiation of doxorubicin-induced cytotoxicity in human differentiated primary mesothelioma cells assessed as increase in doxorubicin-induced reduction in cell viability at 10 nM after 24 hrs by LDH release assay; format: functional, cell-based
[19] = target: T1, ATP-dependent translocase ABCB1; test: Inhibition of MDR1 (unknown origin) expressed in MDCK1 cells assessed as potentiation of doxorubicin-induced decrease in cell proliferation at 1 uM administered alone on day 2 followed by drug addition day 3 along with doxorubicin addition by MTT assay; format: cell-based
How it was run: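 MDCK-MDR1 cells, 10000/well. On day 2, compound alone at 10 nM, 100 nM or 1 µM. On day 3, medium replaced with compound alone or with 10 µM doxorubicin; 48 h assay. MTT 0.5 mg/mL for 3–4 h at 37 °C, formazan dissolved in DMSO/EtOH 1:1, absorbance read at 570/630 nm. Solvent 1% v/v DMSO. Mean ± SEM, two experiments in triplicate; one-way ANOVA.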

Homo sapiens [20] = species: Homo sapiens; test: Potentiation of doxorubicin-induced cytotoxicity in human differentiated primary mesothelioma cells assessed as increase in doxorubicin-induced reduction in cell viability at 10 nM after 72 hrs by ATPlite luminescence assay; format: functional, cell-based; how it was run: as §2
[21] = target: T1, ATP-dependent translocase ABCB1; test: Inhibition of MDR1 in human primary mesothelioma stem cells assessed as increase in doxorubicin-induced reduction in cell viability at 10 nM after 72 hrs by ATPlite luminescence assay; settings: 0.01 µM; how it was run: as §2
[22] = target: Multidrug resistance-associated protein 1 (Homo sapiens, UniProt P33527); test: Inhibition of MRP1 (unknown origin) expressed in MDCK cells assessed as increase in calcein-AM accumulation incubated for 30 mins by calcein-AM dye based fluorescence assay; format: cell-based
How it was run: (§4)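 MDCK-MDR1 or MDCK-MRP1 cells seeded at 30,000/well and grown to confluence overnight. Compound (0.1–100 µM final, in medium) incubated 30 min at 37 °C, then calcein-AM added (2.5 µM final) for 30 min. Cells washed with ice-cold PBS and read at ex 485/em 535 nm. EC50 fitted from % fluorescence increase over untreated vs log dose. Mean ± SEM, three experiments in triplicate.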

Homo sapiens [23] = species: Homo sapiens; test: Potentiation of doxorubicin-induced cytotoxicity in human differentiated primary glioblastoma cells assessed as increase in doxorubicin-induced reduction in cell viability at 10 nM after 72 hrs by ATPlite luminescence assay; format: functional, cell-based; how it was run: as §2
[24] = Cytotoxicity against human GSC at 10 nM after 24 hrs by LDH release assay; settings: 0.01 µM
[25] = target: T1, ATP-dependent translocase ABCB1; test: Inhibition of MDR1 (unknown origin) expressed in MDCK cells assessed as increase in calcein-AM accumulation after 30 mins by calcein-AM dye based fluorescence assay; format: cell-based; settings: read-out: EC50; how it was run: as §4
[26] = Cytotoxicity against human MSC at 10 nM after 24 hrs by LDH release assay; settings: 0.01 µM
Homo sapiens [27] = species: Homo sapiens; test: Potentiation of doxorubicin-induced cytotoxicity in human differentiated primary glioblastoma cells assessed as increase in doxorubicin-induced reduction in cell viability at 10 nM after 24 hrs by LDH release assay; format: functional, cell-based
[28] = target: T2, Broad substrate specificity ATP-binding cassette transporter ABCG2 (Homo sapiens, UniProt Q9UNQ0); test: Inhibition of BCRP (unknown origin) expressed in MDCK cells assessed as reduction in Hoechst 33342 efflux preincubated for 30 mins followed by Hoechst 3334 addition measured after 30 mins by fluorescence assay; format: cell-based; settings: mdck
T2 sequence (Q9UNQ0 whole entry): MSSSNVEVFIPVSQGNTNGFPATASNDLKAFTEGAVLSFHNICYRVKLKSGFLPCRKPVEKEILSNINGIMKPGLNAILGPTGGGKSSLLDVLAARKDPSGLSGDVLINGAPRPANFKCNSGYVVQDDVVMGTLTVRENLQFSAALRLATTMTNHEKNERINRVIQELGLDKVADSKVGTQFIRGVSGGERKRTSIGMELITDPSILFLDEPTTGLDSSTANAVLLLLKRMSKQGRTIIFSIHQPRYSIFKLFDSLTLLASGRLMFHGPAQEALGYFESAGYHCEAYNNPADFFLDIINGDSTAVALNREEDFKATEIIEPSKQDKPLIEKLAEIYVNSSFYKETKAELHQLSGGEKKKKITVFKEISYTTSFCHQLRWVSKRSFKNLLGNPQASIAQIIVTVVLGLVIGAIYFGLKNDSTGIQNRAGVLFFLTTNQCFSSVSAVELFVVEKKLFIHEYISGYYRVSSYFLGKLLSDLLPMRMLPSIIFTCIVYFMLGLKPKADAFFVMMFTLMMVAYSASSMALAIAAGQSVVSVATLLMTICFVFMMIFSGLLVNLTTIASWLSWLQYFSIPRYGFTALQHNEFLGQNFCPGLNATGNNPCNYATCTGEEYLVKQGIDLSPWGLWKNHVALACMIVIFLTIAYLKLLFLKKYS
How it was run: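 MDCK-BCRP monolayers (30,000 cells/well, confluent overnight) preincubated 30 min at 37 °C with compound (0.1–100 µM final). Hoechst 33342 then added (8 µM final) for 30 min. Cells fixed 20 min in 4% PFA, washed with ice-cold PBS and read at ex 340/em 485 nm. EC50 fitted from % fluorescence increase over basal vs log dose. Mean ± SEM, three experiments in triplicate.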

Homo sapiens [29] = species: Homo sapiens; test: Induction of doxorubicin accumulation in P-gp knocked out human primary glioblastoma stem cells co-expressing CRISPR-Cas at 10 nM after 3 hrs by spectrofluorimetric analysis; format: functional; how it was run: as §3
[30] = target: T1, ATP-dependent translocase ABCB1; test: Inhibition of MDR1 in human MSC assessed as increase in doxorubicin-induced cell toxicity at 10 nM after 24 hrs by LDH release assay; settings: 0.01 µM
[31] = target: T1, ATP-dependent translocase ABCB1; test: Inhibition of MDR1 in human primary mesothelioma stem cells assessed as increase in doxorubicin-induced reduction in cell viability at 10 nM after 24 hrs by LDH release assay; settings: 0.01 µM

T1 sequence (P08183 whole entry): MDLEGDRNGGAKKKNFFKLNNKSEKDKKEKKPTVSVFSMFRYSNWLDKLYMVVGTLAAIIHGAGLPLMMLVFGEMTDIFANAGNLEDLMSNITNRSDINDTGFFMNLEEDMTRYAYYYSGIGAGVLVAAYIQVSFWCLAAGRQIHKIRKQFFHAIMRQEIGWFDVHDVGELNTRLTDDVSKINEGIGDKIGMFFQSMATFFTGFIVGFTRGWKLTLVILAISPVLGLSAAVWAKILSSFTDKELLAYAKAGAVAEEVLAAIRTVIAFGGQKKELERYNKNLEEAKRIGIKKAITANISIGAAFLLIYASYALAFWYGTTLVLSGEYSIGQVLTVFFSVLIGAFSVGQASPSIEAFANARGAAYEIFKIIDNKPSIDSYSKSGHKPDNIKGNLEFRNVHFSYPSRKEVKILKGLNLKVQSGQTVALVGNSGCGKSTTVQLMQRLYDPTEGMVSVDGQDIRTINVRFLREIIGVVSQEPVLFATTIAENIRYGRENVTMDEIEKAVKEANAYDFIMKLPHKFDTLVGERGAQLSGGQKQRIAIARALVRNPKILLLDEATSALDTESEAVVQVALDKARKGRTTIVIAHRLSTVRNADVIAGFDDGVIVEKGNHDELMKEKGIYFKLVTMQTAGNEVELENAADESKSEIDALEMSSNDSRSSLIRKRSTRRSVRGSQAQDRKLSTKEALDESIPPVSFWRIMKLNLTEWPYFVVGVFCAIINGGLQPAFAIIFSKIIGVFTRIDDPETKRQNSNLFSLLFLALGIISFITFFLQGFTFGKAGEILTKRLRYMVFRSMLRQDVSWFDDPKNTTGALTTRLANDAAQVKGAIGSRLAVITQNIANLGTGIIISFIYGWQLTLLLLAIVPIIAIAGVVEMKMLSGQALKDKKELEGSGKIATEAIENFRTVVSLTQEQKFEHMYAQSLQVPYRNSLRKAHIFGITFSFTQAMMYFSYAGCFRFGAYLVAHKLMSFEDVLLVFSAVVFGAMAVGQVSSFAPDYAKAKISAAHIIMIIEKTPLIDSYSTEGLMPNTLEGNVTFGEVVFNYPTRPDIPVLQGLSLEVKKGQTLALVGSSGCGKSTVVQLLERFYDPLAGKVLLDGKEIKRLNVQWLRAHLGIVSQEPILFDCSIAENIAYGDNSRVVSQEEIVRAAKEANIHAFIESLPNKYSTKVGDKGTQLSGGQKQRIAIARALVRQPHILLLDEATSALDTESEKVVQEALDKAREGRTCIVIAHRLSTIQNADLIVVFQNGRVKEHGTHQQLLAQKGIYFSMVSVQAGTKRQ
Sequence of Multidrug resistance-associated protein 1 (P33527 whole entry): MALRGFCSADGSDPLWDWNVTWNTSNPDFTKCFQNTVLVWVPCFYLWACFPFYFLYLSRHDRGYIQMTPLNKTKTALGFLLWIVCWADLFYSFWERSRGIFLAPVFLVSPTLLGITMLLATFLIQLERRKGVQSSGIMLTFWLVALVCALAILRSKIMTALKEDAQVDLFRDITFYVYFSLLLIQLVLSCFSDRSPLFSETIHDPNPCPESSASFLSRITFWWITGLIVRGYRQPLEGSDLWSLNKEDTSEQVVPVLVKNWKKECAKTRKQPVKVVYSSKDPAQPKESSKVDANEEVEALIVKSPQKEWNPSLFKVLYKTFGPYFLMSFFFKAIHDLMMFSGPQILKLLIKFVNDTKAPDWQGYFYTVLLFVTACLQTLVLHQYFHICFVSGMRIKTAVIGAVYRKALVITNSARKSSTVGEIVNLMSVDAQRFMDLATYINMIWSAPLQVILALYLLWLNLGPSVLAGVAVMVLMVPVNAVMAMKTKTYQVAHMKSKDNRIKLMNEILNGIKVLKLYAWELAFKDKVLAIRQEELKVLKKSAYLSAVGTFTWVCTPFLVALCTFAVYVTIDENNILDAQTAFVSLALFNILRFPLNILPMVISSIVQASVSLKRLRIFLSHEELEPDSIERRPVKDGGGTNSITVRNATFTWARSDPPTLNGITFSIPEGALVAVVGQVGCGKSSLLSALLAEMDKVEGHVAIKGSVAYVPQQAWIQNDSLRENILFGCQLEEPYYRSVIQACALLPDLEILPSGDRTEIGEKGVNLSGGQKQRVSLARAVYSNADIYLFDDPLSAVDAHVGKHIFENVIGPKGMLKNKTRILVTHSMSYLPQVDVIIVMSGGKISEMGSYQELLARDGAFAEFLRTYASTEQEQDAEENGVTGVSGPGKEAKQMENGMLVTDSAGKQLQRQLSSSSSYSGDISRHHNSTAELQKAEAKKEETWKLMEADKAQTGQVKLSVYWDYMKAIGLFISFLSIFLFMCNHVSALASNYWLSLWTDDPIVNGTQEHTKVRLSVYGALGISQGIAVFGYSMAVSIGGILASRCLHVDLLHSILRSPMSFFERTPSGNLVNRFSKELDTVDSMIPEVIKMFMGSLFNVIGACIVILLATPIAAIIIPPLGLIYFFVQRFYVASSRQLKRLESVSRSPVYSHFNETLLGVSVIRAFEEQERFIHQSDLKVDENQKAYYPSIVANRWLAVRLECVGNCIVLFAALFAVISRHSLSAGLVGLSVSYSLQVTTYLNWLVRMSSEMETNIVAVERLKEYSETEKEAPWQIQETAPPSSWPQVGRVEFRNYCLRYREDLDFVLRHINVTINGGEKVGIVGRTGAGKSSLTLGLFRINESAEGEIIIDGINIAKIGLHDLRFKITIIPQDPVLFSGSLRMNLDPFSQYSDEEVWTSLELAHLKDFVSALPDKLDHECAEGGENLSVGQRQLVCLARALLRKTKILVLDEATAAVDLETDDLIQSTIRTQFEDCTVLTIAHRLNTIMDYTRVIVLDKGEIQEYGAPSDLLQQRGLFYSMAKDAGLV
Sequence of MDR1 (ABCB1, P-glycoprotein) (P08183 whole entry): as the sequence (P08183 whole entry) above

## COc1cc2c(cc1OC)CN(CCc1ccc(NC(=O)c3cccc4c(=O)c5cccc(OC)c5[nH]c34)cc1)CC2 [ELACRIDAR]
[1]
  inhibition (INH): Active
[2]
  inhibition (INH): Active
[3]
  inhibition (INH): Active
[4]
  inhibition (INH): Active
[5]
  inhibition (INH): Active
Homo sapiens [6]
  Activity: inactive
Homo sapiens [7]
  Activity: inactive
Homo sapiens [8]
  Activity: inactive
[9]
  inhibition (INH): Active
Homo sapiens [10]
  Activity: inactive
Homo sapiens [11]
  Activity: inactive
Homo sapiens [12]
  Activity: inactive

## COc1cc2c(cc1OC)CN(Cc1ccc(-c3ccc(N(S(=O)(=O)c4ccccc4)S(=O)(=O)c4ccccc4)cc3)cc1)CC2
[13]
  inhibition (INH): Active
[14]
  efflux ratio: > 20
[1]
  inhibition (INH): Active
Homo sapiens [15]
  Activity: inactive
[16]
  inhibition (INH): Active
[5]
  inhibition (INH): Active
[17]
  inhibition (INH): Active
Homo sapiens [18]
  Activity: inactive
[19]
  inhibition (INH): Active
Homo sapiens [20]
  Activity: inactive
[21]
  inhibition (INH): Active
Homo sapiens [7]
  Activity: inactive
[22]
  EC50: Not Active
Homo sapiens [23]
  Activity: inactive
[24]
  Activity: Non-Toxic
[25]
  EC50: 15.3 nM
[26]
  Activity: Non-Toxic
Homo sapiens [27]
  Activity: inactive
[28]
  EC50: Not Active
Homo sapiens [29]
  Activity: inactive
[30]
  inhibition (INH): Active
[31]
  inhibition (INH): Active
Homo sapiens [12]
  Activity: inactive
